Measured values as given in PMC4492447 (Journal of medicinal chemistry, 2012).

Key:
[1] = SD rats, 2–3 h postdose; cited from earlier work
[2] = target: T1, CB1 (Homo sapiens, UniProt P21554); assay type: cell-based
[3] = test system: MDCK-mdr1 cells; assay: MDCK-mdr1 permeability assay; assay type: in vitro ADME, canine; settings: apical to basal, 10 μM, 1 h at 37 °C
Summary of the method: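 MDCK cells transfected with human MDR1 grown on filters for 4 days to confluence in DMEM/F12 with 10% FBS and antibiotics. Test compound added apically in HBSS with 25 mM D-glucose, HEPES-buffered to pH 7.4. Apical and basal samples collected, dried under nitrogen, and quantified by LC-MS/MS in MRM mode. Percent transfer apical to basal reported; mean of 2–3 measurements.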

[4] = pharmacokinetic evaluation in vivo, plasma and brain levels after oral dosing; design: species or system Sprague–Dawley rats
[5] = metabolic stability in human hepatic S9 fraction; assay type: in vitro ADME
Summary of the method: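 Pooled mixed-gender human hepatic S9 at 1 mg/mL, test compound at 10 μM final. Buffer: 50 mM potassium phosphate pH 7.4, 3 mM MgCl2, NADPH-regenerating system (1 mM NADP, 5 mM glucose-6-phosphate, 1 unit/mL G6PDH). Triplicates sampled at 0, 15, 30, 60, 120 min. Stopped with 3 vol acetonitrile; LC-MS/MS against standard curves in blank matrix. Read-out is percent remaining.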

[6] = target: T1, CB1; assay type: binding; settings: selectivity, [3H]CP55940 displacement

T1 sequence (P21554 whole entry): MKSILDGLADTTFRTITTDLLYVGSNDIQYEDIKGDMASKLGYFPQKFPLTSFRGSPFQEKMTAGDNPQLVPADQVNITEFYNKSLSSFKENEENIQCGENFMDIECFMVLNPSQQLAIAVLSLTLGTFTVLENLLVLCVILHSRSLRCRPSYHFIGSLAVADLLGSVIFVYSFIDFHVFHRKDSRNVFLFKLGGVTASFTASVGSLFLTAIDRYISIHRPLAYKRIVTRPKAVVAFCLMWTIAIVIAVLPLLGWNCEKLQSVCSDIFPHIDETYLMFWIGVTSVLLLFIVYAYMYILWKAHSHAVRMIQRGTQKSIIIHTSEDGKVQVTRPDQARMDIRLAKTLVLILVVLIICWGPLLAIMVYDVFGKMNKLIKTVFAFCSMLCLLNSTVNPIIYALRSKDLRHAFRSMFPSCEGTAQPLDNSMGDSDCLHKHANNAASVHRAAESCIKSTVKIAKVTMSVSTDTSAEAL

Row | Kb [2] | SMILES | also measured
1 | – | CCNC1(C(N)=O)CCN(c2ncnc3c2nc(-c2ccccc2Cl)n3-c2ccc(Cl)cc2)CC1 [Compound 2, otenabant] | brain exposure [1]: ~33%
2 | – | CS(=O)(=O)NC1(c2ccccc2)CCN(c2ncnc3c2nc(-c2ccccc2Cl)n3-c2ccc(Cl)cc2)CC1 [Compound 12, N-{1-[8-(2-Chlorophenyl)-9-(4-chlorophenyl)-9H-purin-6-yl]-4-phenylpiperidin-4-yl}methanesulfonamide] | brain penetration (in words) ([4]; SD rats, 10 mg/kg oral): limited brain penetration; time post dose of maximum concentration ([4]; SD rats, 10 mg/kg oral): 240 min; clearance (in words) ([4]; oral dosing in rats, 10 mg/kg): favorable clearance; oral absorption (in words) ([4]; oral dosing in rats, 10 mg/kg): excellent oral absorption; MDCK-mdr1 A to B [3]: <1%
3 | 443 nM | CCNC(=O)NC1(c2ccccc2)CCN(c2ncnc3c2nc(-c2ccccc2Cl)n3-c2ccc(Cl)cc2)CC1 [Compound 13b, 1-{1-[8-(2-Chlorophenyl)-9-(4-chlorophenyl)-9H-purin-6-yl]-4-phenylpiperidin-4-yl}-3-ethylurea] | –
4 | 171 nM | CCOC(=O)CNC(=O)NC1(c2ccccc2)CCN(c2ncnc3c2nc(-c2ccccc2Cl)n3-c2ccc(Cl)cc2)CC1 [Compound 13f, Ethyl 2-[({1-[8-(2-chlorophenyl)-9-(4-chlorophenyl)-9H-purin-6-yl]-4-phenylpiperidin-4-yl}carbamoyl)amino]acetate] | –
5 | 199 nM | O=C(NC1CCCCC1)NC1(c2ccccc2)CCN(c2ncnc3c2nc(-c2ccccc2Cl)n3-c2ccc(Cl)cc2)CC1 [Compound 13g, 3-{1-[8-(2-Chlorophenyl)-9-(4-chlorophenyl)-9H-purin-6-yl]-4-phenylpiperidin-4-yl}-1-cyclohexylurea] | –
6 | 5710 nM | Clc1ccc(-n2c(-c3ccccc3Cl)nc3c(NC4CCNCC4)ncnc32)cc1 [Compound 14b, 8-(2-Chlorophenyl)-9-(4-chlorophenyl)-N-(piperidin-4-yl)-9H-purin-6-amine] | –
7 | 1150 nM | CCNC(=O)N1CCC(Nc2ncnc3c2nc(-c2ccccc2Cl)n3-c2ccc(Cl)cc2)CC1 [Compound 14c, 4-{[8-(2-Chlorophenyl)-9-(4-chlorophenyl)-9H-purin-6-yl]amino}-N-ethylpiperidine-1-carboxamide] | –
8 | 495 nM | CC(C)NC(=O)N1CCC(Nc2ncnc3c2nc(-c2ccccc2Cl)n3-c2ccc(Cl)cc2)CC1 [Compound 14d, 4-{[8-(2-Chlorophenyl)-9-(4-chlorophenyl)-9H-purin-6-yl]amino}-N-(propan-2-yl)piperidine-1-carboxamide] | –
9 | 1960 nM | CCCNC(=O)N1CCC(Nc2ncnc3c2nc(-c2ccccc2Cl)n3-c2ccc(Cl)cc2)CC1 [Compound 14e, 4-{[8-(2-Chlorophenyl)-9-(4-chlorophenyl)-9H-purin-6-yl]amino}-N-propylpiperidine-1-carboxamide] | –
10 | – | CCCCNC(=O)N1CCC(Nc2ncnc3c2nc(-c2ccccc2Cl)n3-c2ccc(Cl)cc2)CC1 [Compound 14f, N-Butyl-4-{[8-(2-chlorophenyl)-9-(4-chlorophenyl)-9H-purin-6-yl]amino}piperidine-1-carboxamide] | CB2/CB1 Ki ratio [6]: >5
11 | 1650 nM | CS(=O)(=O)N1CCC(Nc2ncnc3c2nc(-c2ccccc2Cl)n3-c2ccc(Cl)cc2)CC1 [Compound 14g, 8-(2-Chlorophenyl)-9-(4-chlorophenyl)-N-(1-methanesulfonylpiperidin-4-yl)-9H-purin-6-amine] | –
12 | 1500 nM | CCNC(=O)N1CCC[C@@H](Nc2ncnc3c2nc(-c2ccccc2Cl)n3-c2ccc(Cl)cc2)C1 [Compound 15c, (3R)-3-{[8-(2-Chlorophenyl)-9-(4-chlorophenyl)-9H-purin-6-yl]-amino}-N-ethylpiperidine-1-carboxamide] | –
13 | 920 nM | CC(=O)N1CCC[C@@H](Nc2ncnc3c2nc(-c2ccccc2Cl)n3-c2ccc(Cl)cc2)C1 [Compound 15d, 1-[(3R)-3-{[8-(2-Chlorophenyl)-9-(4-chlorophenyl)-9H-purin-6-yl]-amino}piperidin-1-yl]ethan-1-one] | –
14 | 346 nM | CS(=O)(=O)N1CCC[C@@H](Nc2ncnc3c2nc(-c2ccccc2Cl)n3-c2ccc(Cl)cc2)C1 [Compound 15e, 8-(2-Chlorophenyl)-9-(4-chlorophenyl)-N-[(3R)-1-methanesulfonylpiperidin-3-yl]-9H-purin-6-amine] | –
15 | 1150 nM | CCNC(=O)N1CCC[C@H](Nc2ncnc3c2nc(-c2ccccc2Cl)n3-c2ccc(Cl)cc2)C1 [Compound 16c, (3S)-3-{[8-(2-Chlorophenyl)-9-(4-chlorophenyl)-9H-purin-6-yl]-amino}-N-ethylpiperidine-1-carboxamide] | –
16 | 4450 nM | CC(=O)N1CCC[C@H](Nc2ncnc3c2nc(-c2ccccc2Cl)n3-c2ccc(Cl)cc2)C1 [Compound 16d, 1-[(3S)-3-{[8-(2-Chlorophenyl)-9-(4-chlorophenyl)-9H-purin-6-yl]-amino}piperidin-1-yl]ethan-1-one] | –
17 | 6040 nM | CS(=O)(=O)N1CCC[C@H](Nc2ncnc3c2nc(-c2ccccc2Cl)n3-c2ccc(Cl)cc2)C1 [Compound 16e, 8-(2-Chlorophenyl)-9-(4-chlorophenyl)-N-[(3S)-1-methanesulfonylpiperidin-3-yl]-9H-purin-6-amine] | –
18 | 149 nM | CCNC(=O)NC1CCN(c2ncnc3c2nc(-c2ccccc2Cl)n3-c2ccc(Cl)cc2)CC1 [Compound 17c, 1-{1-[8-(2-Chlorophenyl)-9-(4-chlorophenyl)-9H-purin-6-yl]-piperidin-4-yl}-3-ethylurea] | –
19 | 133 nM | CC(C)NC(=O)NC1CCN(c2ncnc3c2nc(-c2ccccc2Cl)n3-c2ccc(Cl)cc2)CC1 [Compound 17d, 1-{1-[8-(2-Chlorophenyl)-9-(4-chlorophenyl)-9H-purin-6-yl]-piperidin-4-yl}-3-(propan-2-yl)urea] | –
20 | 132 nM | CCCNC(=O)NC1CCN(c2ncnc3c2nc(-c2ccccc2Cl)n3-c2ccc(Cl)cc2)CC1 [Compound 17e, 1-{1-[8-(2-chlorophenyl)-9-(4-chlorophenyl)-9H-purin-6-yl]-piperidin-4-yl}-3-propylurea] | –
21 | 631 nM | CC(=O)NC1CCN(c2ncnc3c2nc(-c2ccccc2Cl)n3-c2ccc(Cl)cc2)CC1 [Compound 17g, N-{1-[8-(2-Chlorophenyl)-9-(4-chlorophenyl)-9H-purin-6-yl]-piperidin-4-yl}acetamide] | –

Row | SMILES | Kb [2] | also measured
22 | CC(C)(C)OC(=O)NC1(c2ccccc2)CCN(c2ncnc3c2nc(-c2ccccc2Cl)n3-c2ccc(Cl)cc2)CC1 [Compound 10, tert-Butyl N-{1-[8-(2-chlorophenyl)-9-(4-chlorophenyl)-9H-purin-6-yl]-4-phenylpiperidin-4-yl}carbamate] | 3.9 nM | MDCK-mdr1 A to B [3]: <1%
23 | NC1(c2ccccc2)CCN(c2ncnc3c2nc(-c2ccccc2Cl)n3-c2ccc(Cl)cc2)CC1 [Compound 11, 1-[8-(2-Chlorophenyl)-9-(4-chlorophenyl)-9H-purin-6-yl]-4-phe-nylpiperidin-4-amine] | 15.9 nM | MDCK-mdr1 A to B [3]: <1%
24 | CC(C)(C)NC(=O)NC1(c2ccccc2)CCN(c2ncnc3c2nc(-c2ccccc2Cl)n3-c2ccc(Cl)cc2)CC1 [Compound 13a, 3-tert-Butyl-1-{1-[8-(2-chlorophenyl)-9-(4-chlorophenyl)-9H-purin-6-yl]-4-phenylpiperidin-4-yl}urea] | 19.2 nM | metabolism in S9 fraction (in words) [5]: significant metabolism; MDCK-mdr1 A to B [3]: <1%
25 | CCCCNC(=O)NC1(c2ccccc2)CCN(c2ncnc3c2nc(-c2ccccc2Cl)n3-c2ccc(Cl)cc2)CC1 [Compound 13e, 3-Butyl-1-{1-[8-(2-chlorophenyl)-9-(4-chlorophenyl)-9H-purin-6-yl]-4-phenylpiperidin-4-yl}urea] | 62 nM | –
26 | CCCCNC(=O)NC1CCN(c2ncnc3c2nc(-c2ccccc2Cl)n3-c2ccc(Cl)cc2)CC1 [Compound 17f, 3-Butyl-1-{1-[8-(2-chlorophenyl)-9-(4-chlorophenyl)-9H-purin-6-yl]piperidin-4-yl}urea] | 49 nM | –
27 | CS(=O)(=O)NC1CCN(c2ncnc3c2nc(-c2ccccc2Cl)n3-c2ccc(Cl)cc2)CC1 [Compound 17h, N-{1-[8-(2-Chlorophenyl)-9-(4-chlorophenyl)-9H-purin-6-yl]-piperidin-4-yl}methanesulfonamide] | 71 nM | –
